In ChEMBL document CHEMBL5724801, “EUbOPEN Chemogenomics Library - Multiplex” (2024):
“And” between values parts separate entries of the source, which are not always exact repeats. Equal values may be shown once.

Test system: U2OS
Experiment: Multiplex assay against U2OS
Type: toxicity, cell-based
Conditions: human
Outline: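 Phenotypes for tubulin, mitochondrial mass and membrane permeability are expressed as per cents of healthy-nucleus cells. Cells were stained live at seeding with Hoechst33342, BioTracker Green Microtubule Cytoskeleton Dye, MitoTracker Red and Annexin V Alexa Fluor 680, then imaged after compound addition on a CQ1 microscope at 37°C and 5% CO2. Machine-learning gating in CellPathfinder separated Hoechst high-intensity objects from normal cells, divided normal cells by nuclear state (healthy, pyknosed, fragmented) and divided pyknosed cells into mitotic or apoptotic.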

[1] = 12 h, 1 µM, compound concentration 1 uM
[2] = 12 h, 10 µM, compound concentration 10 uM
[3] = 24 h, 1 µM, compound concentration 1 uM
[4] = 24 h, 10 µM, compound concentration 10 uM
[5] = 48 h, 1 µM, compound concentration 1 uM
[6] = 48 h, 10 µM, compound concentration 10 uM

CN(C)Cc1cccc(NC(=C2C(=O)Nc3cc(C(=O)N(C)C)ccc32)c2ccccc2)c1
Population Apoptotic (%) [1]: 28.26% and 30.43%
Population Fragmented Nuclei (%) [1]: 2.06% and 3.41%
Population Healthy Nuclei (%) [1]: 87.39% and 83.52%
Population Hoechst High Intensity Objects (%) [1]: 0%
Population Membrane Permeable-Phenotype (%) [1]: 0.52% and 6.8%
Population Mitochondria Different-Phenotype (%) [1]: 0% and 12.24%
Population Mitotic Cells (%) [1]: 71.74% and 69.57%
Population Normal (%) [1]: 100%
Population Pyknosed Nuclei (%) [1]: 10.55% and 13.07%
Population Tubulin-Different-Phenotype (%) [1]: 2.1% and 0.68%
Total Cell Count [1]: 436 and 176
Population Apoptotic (%) [2]: 55.32% and 60.53%
Population Fragmented Nuclei (%) [2]: 3.8% and 4.6%
Population Healthy Nuclei (%) [2]: 81.33% and 73.56%
Population Hoechst High Intensity Objects (%) [2]: 0%
Population Membrane Permeable-Phenotype (%) [2]: 17.12% and 38.28%
Population Mitotic Cells (%) [2]: 44.68% and 39.47%
Population Normal (%) [2]: 100%
Population Pyknosed Nuclei (%) [2]: 14.87% and 21.84%
Population Tubulin-Different-Phenotype (%) [2]: 58.37% and 42.19%
Total Cell Count [2]: 316 and 174
Population Apoptotic (%) [3]: 51.56% and 40%
Population Fragmented Nuclei (%) [3]: 1.88% and 1.95%
Population Healthy Nuclei (%) [3]: 87.2% and 85.85%
Population Hoechst High Intensity Objects (%) [3]: 0.17% and 0%
Population Membrane Permeable-Phenotype (%) [3]: 1.76% and 3.98%
Population Mitotic Cells (%) [3]: 48.44% and 60%
Population Normal (%) [3]: 99.83% and 100%
Population Pyknosed Nuclei (%) [3]: 10.92% and 12.2%
Population Tubulin-Different-Phenotype (%) [3]: 1.96% and 2.27%
Total Cell Count [3]: 587 and 205
Population Apoptotic (%) [4]: 70.87% and 69.84%
Population Fragmented Nuclei (%) [4]: 5.07% and 6.21%
Population Healthy Nuclei (%) [4]: 65.92% and 58.19%
Population Hoechst High Intensity Objects (%) [4]: 0.28% and 0%
Population Membrane Permeable-Phenotype (%) [4]: 18.8% and 30.1%
Population Mitotic Cells (%) [4]: 29.13% and 30.16%
Population Normal (%) [4]: 99.72% and 100%
Population Pyknosed Nuclei (%) [4]: 29.01% and 35.59%
Population Tubulin-Different-Phenotype (%) [4]: 47.86% and 58.25%
Total Cell Count [4]: 356 and 177
Population Apoptotic (%) [5]: 54.74% and 41.51%
Population Fragmented Nuclei (%) [5]: 2.6% and 1.21%
Population Healthy Nuclei (%) [5]: 87.9% and 82.73%
Population Hoechst High Intensity Objects (%) [5]: 0%
Population Membrane Permeable-Phenotype (%) [5]: 1.02% and 2.56%
Population Mitochondria Different-Phenotype (%) [5]: 0% and 5.13%
Population Mitotic Cells (%) [5]: 45.26% and 58.49%
Population Normal (%) [5]: 100%
Population Pyknosed Nuclei (%) [5]: 9.5% and 16.06%
Population Tubulin-Different-Phenotype (%) [5]: 0.57% and 2.56%
Population Apoptotic (%) [6]: 82.42% and 88.41%
Population Fragmented Nuclei (%) [6]: 3.22% and 2.72%
Population Healthy Nuclei (%) [6]: 72.39% and 59.78%
Population Hoechst High Intensity Objects (%) [6]: 0%
Population Mitochondria Different-Phenotype (%) [6]: 14.07% and 38.18%
Population Mitotic Cells (%) [6]: 17.58% and 11.59%
Population Normal (%) [6]: 100%
Population Pyknosed Nuclei (%) [6]: 24.4% and 37.5%
Population Tubulin-Different-Phenotype (%) [6]: 61.85% and 69.09%
Total Cell Count [6]: 373 and 184

COC[C@@H](CC(C)C)NC1=N/C(=C\c2ccc3ncsc3c2)C(=O)N1C
Population Apoptotic (%) [1]: 55.88% and 33.33%
Population Fragmented Nuclei (%) [1]: 15.5% and 15.08%
Population Healthy Nuclei (%) [1]: 77.48% and 78.21%
Population Hoechst High Intensity Objects (%) [1]: 0.41% and 0%
Population Membrane Permeable-Phenotype (%) [1]: 0.8% and 2.14%
Population Mitochondria Different-Phenotype (%) [1]: 0.27% and 9.29%
Population Mitotic Cells (%) [1]: 44.12% and 66.67%
Population Normal (%) [1]: 99.59% and 100%
Population Pyknosed Nuclei (%) [1]: 7.02% and 6.7%
Population Tubulin-Different-Phenotype (%) [1]: 1.33% and 0%
Total Cell Count [1]: 486 and 179
Population Apoptotic (%) [2]: 25% and 29.63%
Population Fragmented Nuclei (%) [2]: 47.65% and 84.45%
Population Hoechst High Intensity Objects (%) [2]: 29.32% and 10.96%
Population Membrane Permeable-Phenotype (%) [2]: 4.62% and 2.68%
Population Mitotic Cells (%) [2]: 75% and 70.37%
Population Normal (%) [2]: 70.68% and 89.04%
Population Pyknosed Nuclei (%) [2]: 3.24% and 3.02%
Population Tubulin-Different-Phenotype (%) [2]: 20.13% and 12.5%
Total Cell Count [2]: 873 and 1004
Population Apoptotic (%) [3]: 67.39% and 47.62%
Population Fragmented Nuclei (%) [3]: 12.71% and 10%
Population Healthy Nuclei (%) [3]: 79.7% and 80.87%
Population Hoechst High Intensity Objects (%) [3]: 0%
Population Membrane Permeable-Phenotype (%) [3]: 0.41% and 0%
Population Mitochondria Different-Phenotype (%) [3]: 0.41% and 6.45%
Population Mitotic Cells (%) [3]: 32.61% and 52.38%
Population Normal (%) [3]: 100%
Population Pyknosed Nuclei (%) [3]: 7.59% and 9.13%
Population Tubulin-Different-Phenotype (%) [3]: 0.83% and 0%
Total Cell Count [3]: 606 and 230
Population Fragmented Nuclei (%) [4]: 53.16% and 86.53%
Population Hoechst High Intensity Objects (%) [4]: 30.44% and 12.75%
Population Membrane Permeable-Phenotype (%) [4]: 2.98% and 2.22%
Population Mitotic Cells (%) [4]: 91.67% and 75%
Population Normal (%) [4]: 69.56% and 87.25%
Population Pyknosed Nuclei (%) [4]: 4.34% and 3.2%
Population Tubulin-Different-Phenotype (%) [4]: 20% and 8.89%
Total Cell Count [4]: 795 and 1004
Population Apoptotic (%) [5]: 48.44% and 55.56%
Population Fragmented Nuclei (%) [5]: 12.46% and 10.34%
Population Healthy Nuclei (%) [5]: 81.16% and 82.49%
Population Hoechst High Intensity Objects (%) [5]: 0.69% and 0.79%
Population Membrane Permeable-Phenotype (%) [5]: 1.6% and 0.64%
Population Mitochondria Different-Phenotype (%) [5]: 0% and 3.54%
Population Mitotic Cells (%) [5]: 51.56% and 44.44%
Population Normal (%) [5]: 99.31% and 99.21%
Population Pyknosed Nuclei (%) [5]: 6.38% and 7.16%
Population Tubulin-Different-Phenotype (%) [5]: 0.86% and 0%
Total Cell Count [5]: 1010 and 380
Population Apoptotic (%) [6]: 42.86% and 52.83%
Population Fragmented Nuclei (%) [6]: 86.99% and 92.61%
Population Healthy Nuclei (%) [6]: 3.8% and 2.78%
Population Hoechst High Intensity Objects (%) [6]: 32.94% and 15.32%
Population Membrane Permeable-Phenotype (%) [6]: 3.85% and 3.12%
Population Mitochondria Different-Phenotype (%) [6]: 0% and 3.12%
Population Mitotic Cells (%) [6]: 57.14% and 47.17%
Population Normal (%) [6]: 67.06% and 84.68%
Population Pyknosed Nuclei (%) [6]: 9.21% and 4.61%
Population Tubulin-Different-Phenotype (%) [6]: 3.85% and 6.25%
Total Cell Count [6]: 1020 and 1358

COc1cc(/C=C(\C#N)C(=O)Nc2nnc(C(F)(F)F)s2)ccc1OCc1ccc(C(F)(F)F)cc1C(F)(F)F
Population Apoptotic (%) [1]: 22.22% and 38.1%
Population Fragmented Nuclei (%) [1]: 1.99% and 4.9%
Population Healthy Nuclei (%) [1]: 89.05% and 80.42%
Population Hoechst High Intensity Objects (%) [1]: 0%
Population Membrane Permeable-Phenotype (%) [1]: 0.84% and 2.61%
Population Mitochondria Different-Phenotype (%) [1]: 0.28% and 6.09%
Population Mitotic Cells (%) [1]: 77.78% and 61.9%
Population Normal (%) [1]: 100%
Population Pyknosed Nuclei (%) [1]: 8.96% and 14.69%
Population Tubulin-Different-Phenotype (%) [1]: 0.56% and 0%
Total Cell Count [1]: 402 and 143
Population Apoptotic (%) [2]: 36.59% and 47.06%
Population Fragmented Nuclei (%) [2]: 1.77% and 5.29%
Population Healthy Nuclei (%) [2]: 87.88% and 85.71%
Population Hoechst High Intensity Objects (%) [2]: 0%
Population Membrane Permeable-Phenotype (%) [2]: 0.57% and 6.17%
Population Mitochondria Different-Phenotype (%) [2]: 0.29% and 3.09%
Population Mitotic Cells (%) [2]: 63.41% and 52.94%
Population Normal (%) [2]: 100%
Population Pyknosed Nuclei (%) [2]: 10.35% and 8.99%
Population Tubulin-Different-Phenotype (%) [2]: 1.72% and 0%
Total Cell Count [2]: 396 and 189
Population Apoptotic (%) [3]: 43.86% and 43.48%
Population Fragmented Nuclei (%) [3]: 1.6% and 6.28%
Population Healthy Nuclei (%) [3]: 88.24% and 81.68%
Population Hoechst High Intensity Objects (%) [3]: 0%
Population Membrane Permeable-Phenotype (%) [3]: 0.81% and 3.85%
Population Mitochondria Different-Phenotype (%) [3]: 0% and 5.13%
Population Mitotic Cells (%) [3]: 56.14% and 56.52%
Population Normal (%) [3]: 100%
Population Pyknosed Nuclei (%) [3]: 10.16% and 12.04%
Population Tubulin-Different-Phenotype (%) [3]: 0.81% and 0.64%
Total Cell Count [3]: 561 and 191
Population Apoptotic (%) [4]: 52.08% and 57.69%
Population Fragmented Nuclei (%) [4]: 0.74% and 3.08%
Population Healthy Nuclei (%) [4]: 90.41% and 85.46%
Population Hoechst High Intensity Objects (%) [4]: 0%
Population Membrane Permeable-Phenotype (%) [4]: 1.43% and 7.22%
Population Mitochondria Different-Phenotype (%) [4]: 0% and 1.03%
Population Mitotic Cells (%) [4]: 47.92% and 42.31%
Population Normal (%) [4]: 100%
Population Pyknosed Nuclei (%) [4]: 8.86% and 11.45%
Population Tubulin-Different-Phenotype (%) [4]: 1.43% and 0.52%
Total Cell Count [4]: 542 and 227
Population Apoptotic (%) [5]: 46.05% and 40.48%
Population Fragmented Nuclei (%) [5]: 3.37% and 3.16%
Population Healthy Nuclei (%) [5]: 89.31% and 83.54%
Population Hoechst High Intensity Objects (%) [5]: 0%
Population Membrane Permeable-Phenotype (%) [5]: 1.29% and 1.14%
Population Mitochondria Different-Phenotype (%) [5]: 0.11% and 2.65%
Population Mitotic Cells (%) [5]: 53.95% and 59.52%
Population Normal (%) [5]: 100%
Population Pyknosed Nuclei (%) [5]: 7.32% and 13.29%
Population Tubulin-Different-Phenotype (%) [5]: 0.32% and 0%
Population Apoptotic (%) [6]: 40% and 47.5%
Population Fragmented Nuclei (%) [6]: 2.52% and 1.99%
Population Healthy Nuclei (%) [6]: 89.1% and 88.09%
Population Hoechst High Intensity Objects (%) [6]: 0%
Population Membrane Permeable-Phenotype (%) [6]: 0.47% and 3.66%
Population Mitochondria Different-Phenotype (%) [6]: 0% and 0.85%
Population Mitotic Cells (%) [6]: 60% and 52.5%
Population Normal (%) [6]: 100%
Population Pyknosed Nuclei (%) [6]: 8.39% and 9.93%
Population Tubulin-Different-Phenotype (%) [6]: 0.82% and 1.13%
Total Cell Count [6]: 954 and 403
